Only some compounds are listed: those with a hit (about 1.7% of all), similar ones and a draw of the others.
M1 PAM parental: nonselective calcium activators in parental CHO-K1 cells, primary screen, counter-screen for M1 PAM project, cell-based, Fluo-8 calcium fluorescence, full deck, 1536-well; ATP EC20; 0% at ATP EC20, 100% at ATP max; activation, % at 3 µM; 360,000 tested, 0.02% active; AID 602247, 2012;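 active means activation above the run cutoff, the mean activation of all test compounds plus 3 SD, cut at about 40% in these data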;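 further: peak over basal fluorescence ratio in a 140 s read after ATP addition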
M5 antag: human M5 muscarinic receptor antagonists, primary screen, CHO cells, Fluo-8 calcium fluorescence | inhibition, % at 3 µM | 360,000 tested, 0.59% active | AID 624040, 2012 | CHO-hM5 cells, ACh EC80;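 active means inhibition above a per-plate cutoff, the mean of that plate's test compounds plus 3 SD, cut at about 27% in these data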
Target sequence (P08912 whole entry, looked up): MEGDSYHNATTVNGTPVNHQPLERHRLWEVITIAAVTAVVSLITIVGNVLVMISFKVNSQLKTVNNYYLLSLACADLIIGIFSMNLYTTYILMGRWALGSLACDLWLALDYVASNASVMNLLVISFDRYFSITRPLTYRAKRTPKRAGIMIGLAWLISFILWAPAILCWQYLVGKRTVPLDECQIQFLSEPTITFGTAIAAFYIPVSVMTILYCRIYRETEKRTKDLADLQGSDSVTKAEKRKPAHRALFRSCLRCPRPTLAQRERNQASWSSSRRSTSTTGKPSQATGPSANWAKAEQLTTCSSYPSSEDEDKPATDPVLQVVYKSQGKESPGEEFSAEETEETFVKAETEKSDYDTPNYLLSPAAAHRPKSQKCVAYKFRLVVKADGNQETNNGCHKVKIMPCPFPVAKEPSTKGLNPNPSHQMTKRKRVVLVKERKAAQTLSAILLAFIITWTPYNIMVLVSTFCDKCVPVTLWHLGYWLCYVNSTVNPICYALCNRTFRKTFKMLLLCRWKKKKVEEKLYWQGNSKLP
M1 ag parental: counter-screen for M1 agonists: effect in parental CHO-K1 cells; 360,000 tested, 0.48% active; Fluo-8 calcium fluorescence; scaled to maximal ATP response, vehicle zero; activation, % at 3 µM; in the data active means activation above about 15%;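 further: untransfected CHO-K1 host cells lacking M1 receptor as counterscreen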
M5 PAM: human M5 muscarinic receptor positive allosteric modulators, primary screen, CHO-K1 cells, Fluo-8 calcium fluorescence; CHO-K1 hM5, ACh EC20 PAM; 0% = ACh EC20, 100% = ACh EC100; AID 624038, 2012; activation, % at 3 µM; 360,000 tested, 0.3% active;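 active means activation above the run cutoff, the mean activation of all test compounds plus 3 SD, cut at about 18% in these data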
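Assay system: CHO-K1 hM5 cells / Incubation: Fluo-8 loading 80 min at 37 °C plus 30 min room temperature / Technique: Fluo-8 calcium dye fluorescence, kinetic read / Repeats: single replicate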
CHRM5 agonist: human M5 muscarinic receptor agonists, primary screen, CHO-K1 cells, Fluo-8 calcium fluorescence; CHO-K1 hM5 cells; 0% DMSO wells, 100% maximal acetylcholine response; activation, % at 3 µM; 360,000 tested, 0.19% active; AID 624037, 2012;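 active means activation above the run's mean over test compounds plus 3 SD, cut at about 23% in these data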;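 further: signal is peak over basal fluorescence ratio across the kinetic read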
CHO-K1 Ca antag: counter-screen for M1 antagonists: effect in parental CHO-K1 cells | ATP-induced calcium, Fluo-8 fluorescence | inhibition, % at 3 µM | 360,000 tested, 0.6% active;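 active means inhibition above a per-plate cutoff, the plate's mean sample inhibition plus 3 SD, cut at about 24% in these data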
Large screens that a line does not name were inactive.

O=C(c1ccccc1)c1ccccc1N=Cc1c(O)[nH]c(=O)[nH]c1=O	none
C/C(Cl)=C/CC1(CN2CCCC2=O)C(=O)NC(=O)NC1=O	none
COC(=O)C1=C(c2cccc(OCc3ccccc3)c2)C[C@@H]2CC[C@H]1N2C(=O)NCc1ccc(F)cc1	M5 antag 27
C[N+](C)(C)CC#CCN1CCCC1=O	M5 antag 98, CHRM5 agonist 99
CCc1ccc(/C=C(/C#N)C(N)=S)cc1	none
Cc1c(N=Nc2c(O)n(C)c(=O)n(C)c2=O)c(=O)n(-c2ccccc2)n1C	none
CC1(c2ccccc2)NCCN2C(=O)CSC21 (configuration not stated)	none
C[C@H]1CCC/C=C/[C@@H]2C[C@H](O)C[C@H]2[C@@H](O)/C=C/C(=O)O1	none
C=CCn1cc(C=C2C(=O)N(C)C(=O)N(C)C2=O)c2ccccc21	none
Clc1ccc2c(c1)C(c1ccccc1Cl)=NCc1nnc(N3CCN(CCOc4ccccc4)CC3)n1-2	M1 PAM parental 64
Clc1ccc2c(c1)C(c1ccccc1Cl)=NCc1nnc(N3CCN(CCSc4ccccc4)CC3)n1-2	none
CCN(CC)C(=O)c1ccc(NC(=O)c2cccc(S(=O)(=O)N3CCN(Cc4ccccc4)CC3)c2)cc1	CHO-K1 Ca antag 29
COC(=O)C1=C(c2ccc(F)cc2F)C[C@@H]2CC[C@H]1N2C(=O)N1CCC(O)(c2ccc(Cl)cc2)CC1	none
CCCCCCCCCCCCCCCC[N+](C)(C)C	M5 antag 38
CC(C)N1C(=O)NC(=O)C2(Cc3cc([N+](=O)[O-])ccc3N(C)C2c2ccccc2)C1=O (configuration not stated)	M1 ag parental 25
Cc1ccc(-c2cc(-c3ccccc3)cc(-c3ccccc3)[n+]2-c2ccccc2)cc1	M5 antag 49, CHO-K1 Ca antag 30
COc1ccc(CN2CCN(c3ccccc3F)CC2)cc1O	none
CN1CCc2c(C#N)c(Cl)nc(Cl)c2C1	CHO-K1 Ca antag 32
CN(C(=O)c1ccc(Cl)nc1)C1(c2ccccc2Cl)CCCCC1=O (configuration not stated)	none
CCOP(=S)(OCC)SCSP(=S)(OCC)OCC	none
Cc1[nH]c2ccccc2c1CCCNC1CCCCC1	none
CCN(CC)C(=O)c1ccc(NC(=O)c2cc(S(=O)(=O)N3CCCCCC3)ccc2OC)cc1	none
COc1ccc(CNCCc2ccc(Cl)cc2Cl)cc1	none
Clc1ccc(CCNCc2ccncc2)c(Cl)c1	M1 ag parental 16
Cc1[nH]c2ccccc2c1CCN	M5 PAM 19, CHO-K1 Ca antag 29
c1ccc(-c2cc(-c3ccccc3)[n+](-c3ccccc3)c(-c3ccccc3)c2)cc1	M5 antag 48
FC(F)(F)C1=NC(C(F)(F)F)=NP(N2CCOCC2)(N2CCOCC2)=N1	none
COc1ccc(-n2c(C)cc(C(=O)C[N+]34CCN(CC3)CC4)c2C)cc1	none
COC(=O)C1=C(c2ccc(-c3ccccc3)c(F)c2)C[C@@H]2CC[C@H]1N2C(=O)NC1CC1	none
CN(C)c1ccc(-[n+]2c(-c3ccccc3)cc(-c3ccccc3)cc2-c2ccccc2)cc1	M5 antag 78
Cc1ccc(-c2cc(-c3ccc(C)cc3)[n+](-c3ccccc3)c(-c3ccc(C)cc3)c2)cc1	M5 antag 31, M1 ag parental 17
Cc1ccc(-c2cc(-c3ccc(C)cc3)[n+](-c3ccc(C(=O)[O-])cc3)c(-c3ccc(C)cc3)c2)cc1	none
CCOC(=O)[C@]12Cc3c(cc(OC)c(OC)c3OC)[C@H]1N(CCC(=O)OC)C(=O)c1ccccc12	none
CC(C)(C)c1cc(C=C(C#N)C#N)cc(C(C)(C)C)c1O	CHO-K1 Ca antag 31
COc1ccc(C2=NCc3nnc(C)n3-c3ccc(Cl)cc32)cc1Cl	none
COc1ccccc1C1=NCc2nnc(C)n2-c2ccc(Cl)cc21	CHO-K1 Ca antag 31
